Results from ChEMBL document CHEMBL5649170, “Sustained microglial depletion with CSF1R inhibitor impairs parenchymal plaque development in an Alzheimer's disease model” (Nat Commun, 2019).

Legend:
[1] = Drug concentration in 5XFAD mouse plasma at 600 ppm administered as rodent chow starting from 1.5 months and measured after 5 months; type: ADME, cell-free; details: route po, time 3.5 months
How it was run: (§1)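 WT or 5xFAD mice were fed PLX3397 in AIN-76A chow at 600 ppm or 75 ppm from 1.5 to 5 months of age. Terminal brain and plasma drug concentrations were determined at study end.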

[2] = Drug concentration in 5XFAD mouse brain at 600 ppm administered as rodent chow starting from 1.5 months and measured after 5 months; type: ADME, tissue-based; details: route po, time 3.5 months, read-out: Ct; how it was run: as §1
Mus musculus = experiment: Antialzheimer activity in 5XFAD mouse assessed as number of plaques per FOV in […] cortex at 75 ppm administered as rodent chow starting from 1.5 months and measured after 5 months by immunolabeling based confocal microscopic analysis (reference value: […] to […]); type: functional; details: route po, time 3.5 months, 2555 h
[3] = Prevention of Zfp286 gene downregulation in 5XFAD mouse hippocampus assessed as percent change in Reads Per kilo base per Million mapped reads at 1200 ppm administered as rodent chow starting from 1.5 months and measured after 7 months by RNA-Seq analysis (reference value: 71.833 to 84.581 %); type: functional; details: route po, time 5.5 months, 4015 h
[4] = molecular target: T1, Macrophage colony-stimulating factor 1 receptor (Mus musculus) (UniProt P09581); experiment: In vivo inhibition of CSF1R in wildtype mouse assessed as iron reactivity by measuring hemosiderin intensity of prussian blue staining in […] cortex at 1200 ppm administered as rodent chow starting from 1.5 months and measured after 7 months by confocal microscopic analysis (reference value: 0.059 to 2.835 a.u.); type: functional; details: route po, time 5.5 months
T1 sequence (whole entry): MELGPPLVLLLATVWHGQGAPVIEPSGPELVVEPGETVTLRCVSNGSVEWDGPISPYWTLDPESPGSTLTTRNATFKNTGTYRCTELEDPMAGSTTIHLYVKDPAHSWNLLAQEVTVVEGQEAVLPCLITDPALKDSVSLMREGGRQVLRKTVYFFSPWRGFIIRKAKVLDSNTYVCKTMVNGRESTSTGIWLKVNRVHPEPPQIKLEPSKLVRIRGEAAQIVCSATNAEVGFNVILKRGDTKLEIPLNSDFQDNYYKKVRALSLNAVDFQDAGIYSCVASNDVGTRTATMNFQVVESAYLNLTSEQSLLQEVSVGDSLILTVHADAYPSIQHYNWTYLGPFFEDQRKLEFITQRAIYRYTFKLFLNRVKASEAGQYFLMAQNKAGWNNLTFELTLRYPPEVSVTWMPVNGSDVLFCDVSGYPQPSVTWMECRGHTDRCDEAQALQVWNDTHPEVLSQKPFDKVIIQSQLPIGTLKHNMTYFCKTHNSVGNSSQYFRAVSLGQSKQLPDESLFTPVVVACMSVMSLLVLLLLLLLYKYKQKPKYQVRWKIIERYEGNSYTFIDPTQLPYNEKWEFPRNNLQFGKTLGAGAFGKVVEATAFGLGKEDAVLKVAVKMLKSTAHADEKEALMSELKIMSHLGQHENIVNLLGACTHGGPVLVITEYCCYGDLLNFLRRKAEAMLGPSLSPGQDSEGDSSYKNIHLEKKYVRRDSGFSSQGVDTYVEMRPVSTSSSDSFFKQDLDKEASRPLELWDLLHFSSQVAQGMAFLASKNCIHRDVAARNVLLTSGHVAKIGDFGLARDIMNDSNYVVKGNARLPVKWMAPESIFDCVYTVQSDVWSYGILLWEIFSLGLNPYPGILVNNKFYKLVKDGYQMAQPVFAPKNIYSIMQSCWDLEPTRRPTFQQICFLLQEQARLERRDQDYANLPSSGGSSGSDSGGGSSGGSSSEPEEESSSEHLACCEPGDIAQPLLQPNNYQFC
How it was run: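 Wild-type or 5xFAD mice fed PLX5622 (1200 ppm) in AIN-76A chow from 1.5 months of age, examined in 4- and 7-month-old cohorts. Brain sections stained with a Prussian blue kit per kit instructions to detect iron deposits (microbleeds).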

[5] = molecular target: PI3-kinase p110-alpha/p85-alpha (Homo sapiens, UniProt P42336); experiment: Inhibition of PIK3CA/PIK3R1 (unknown origin); type: protein-complex assay
[6] = molecular target: Platelet-derived growth factor receptor beta (Homo sapiens, UniProt P09619); experiment: Inhibition of PDGFRB (unknown origin)
[7] = molecular target: Casein kinase I isoform delta (Homo sapiens, UniProt P48730); experiment: Inhibition of CSNK1D (unknown origin)
[8] = molecular target: Proto-oncogene tyrosine-protein kinase receptor Ret (Homo sapiens, UniProt P07949, V804L); experiment: Inhibition of RET V804L mutant (unknown origin)
[9] = AUC (0 to 24 hrs) in 5XFAD mouse brain at 1200 ppm administered as rodent chow for 180 days; type: ADME, tissue-based; details: route po, time 180 day
[10] = Effect on C1qa gene expression in 5XFAD mouse cortex at 1200 ppm administered as rodent chow starting from 1.5 months and measured after 7 months by RNA-Seq analysis (reference value: 31.609 to 64.988 RPKM); type: functional; details: route po, time 5.5 months, 4015 h
How it was run: (§2)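 WT and 5xFAD mice were treated with 1200 ppm PLX5622 chow or control chow from 1.5 to 7 months of age. Brains were microdissected into cortex, hippocampus and thalamus, and RNA was extracted from tissue powder. Whole-transcriptome RNA-Seq libraries were sequenced, with n = 4 per group per region (48 samples).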

[11] = Half-life in dog at 1.00 mg/kg, iv administered as single dose; type: ADME, organism-based, Canis lupus familiaris; details: in vivo
[12] = Drug concentration in 5XFAD mouse brain at 1200 ppm administered as rodent chow for 10 to 24 weeks; type: ADME, tissue-based; details: in vivo, po, time 10-24 weeks, read-out: Ct
How it was run: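 WT or 5xFAD mice were started at 1.5 months of age on PLX5622 formulated at 1200 ppm in AIN-76A chow, with control chow as comparison. Feeding ran for 10 or 24 weeks. Terminal plasma and brain drug levels were then measured. Groups were sex-balanced and compared by two-tailed independent t-test.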

[13] = molecular target: Calcium/calmodulin-dependent protein kinase type IV (Homo sapiens, UniProt Q16566); experiment: Inhibition of CAMK4 (unknown origin)
[14] = molecular target: Mitogen-activated protein kinase kinase kinase kinase 4 (Homo sapiens, UniProt O95819); experiment: Inhibition of MAP4K4 (unknown origin)
[15] = Inhibition of CDK2/CyclinA (unknown origin); set-up: species or system Homo sapiens
[16] = molecular target: Ribosomal protein S6 kinase beta-1 (Homo sapiens, UniProt P23443); experiment: Inhibition of RPS6KB1 (unknown origin)
[17] = Effect on Clec7a gene expression in wild type mouse hippocampus at 1200 ppm administered as rodent chow starting from 1.5 months and measured after 7 months by RNA-Seq analysis (reference value: 0.034 to 0.503 RPKM); type: functional; details: route po, time 5.5 months, 4015 h; how it was run: as §2
[18] = Effect on Cst7 gene expression in 5XFAD mouse thalamus at 1200 ppm administered as rodent chow starting from 1.5 months and measured after 7 months by RNA-Seq analysis (reference value: 9.686 to 22.113 RPKM); type: functional; details: route po, time 5.5 months, 4015 h
[19] = molecular target: Homeodomain-interacting protein kinase 2 (Homo sapiens, UniProt Q9H2X6); experiment: Inhibition of HIPK2 (unknown origin)
[20] = molecular target: Serine/threonine-protein kinase 4 (Homo sapiens, UniProt Q13043); experiment: Inhibition of STK4 (unknown origin)
Chain of Serine/threonine-protein kinase 4 (Q13043 whole entry): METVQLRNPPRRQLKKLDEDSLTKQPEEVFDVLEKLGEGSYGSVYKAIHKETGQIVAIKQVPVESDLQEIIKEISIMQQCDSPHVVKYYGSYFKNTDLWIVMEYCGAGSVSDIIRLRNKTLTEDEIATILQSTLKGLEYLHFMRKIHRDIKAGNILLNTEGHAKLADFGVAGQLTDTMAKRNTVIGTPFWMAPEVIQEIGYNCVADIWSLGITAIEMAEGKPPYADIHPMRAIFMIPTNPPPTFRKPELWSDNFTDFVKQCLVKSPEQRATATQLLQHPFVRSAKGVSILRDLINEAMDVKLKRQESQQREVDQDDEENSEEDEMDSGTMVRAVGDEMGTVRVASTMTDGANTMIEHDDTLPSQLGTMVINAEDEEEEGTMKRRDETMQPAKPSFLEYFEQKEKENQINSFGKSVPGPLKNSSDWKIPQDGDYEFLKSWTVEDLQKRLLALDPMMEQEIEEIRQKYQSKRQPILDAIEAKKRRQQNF

Chain of Mitogen-activated protein kinase kinase kinase kinase 4 (O95819 whole entry): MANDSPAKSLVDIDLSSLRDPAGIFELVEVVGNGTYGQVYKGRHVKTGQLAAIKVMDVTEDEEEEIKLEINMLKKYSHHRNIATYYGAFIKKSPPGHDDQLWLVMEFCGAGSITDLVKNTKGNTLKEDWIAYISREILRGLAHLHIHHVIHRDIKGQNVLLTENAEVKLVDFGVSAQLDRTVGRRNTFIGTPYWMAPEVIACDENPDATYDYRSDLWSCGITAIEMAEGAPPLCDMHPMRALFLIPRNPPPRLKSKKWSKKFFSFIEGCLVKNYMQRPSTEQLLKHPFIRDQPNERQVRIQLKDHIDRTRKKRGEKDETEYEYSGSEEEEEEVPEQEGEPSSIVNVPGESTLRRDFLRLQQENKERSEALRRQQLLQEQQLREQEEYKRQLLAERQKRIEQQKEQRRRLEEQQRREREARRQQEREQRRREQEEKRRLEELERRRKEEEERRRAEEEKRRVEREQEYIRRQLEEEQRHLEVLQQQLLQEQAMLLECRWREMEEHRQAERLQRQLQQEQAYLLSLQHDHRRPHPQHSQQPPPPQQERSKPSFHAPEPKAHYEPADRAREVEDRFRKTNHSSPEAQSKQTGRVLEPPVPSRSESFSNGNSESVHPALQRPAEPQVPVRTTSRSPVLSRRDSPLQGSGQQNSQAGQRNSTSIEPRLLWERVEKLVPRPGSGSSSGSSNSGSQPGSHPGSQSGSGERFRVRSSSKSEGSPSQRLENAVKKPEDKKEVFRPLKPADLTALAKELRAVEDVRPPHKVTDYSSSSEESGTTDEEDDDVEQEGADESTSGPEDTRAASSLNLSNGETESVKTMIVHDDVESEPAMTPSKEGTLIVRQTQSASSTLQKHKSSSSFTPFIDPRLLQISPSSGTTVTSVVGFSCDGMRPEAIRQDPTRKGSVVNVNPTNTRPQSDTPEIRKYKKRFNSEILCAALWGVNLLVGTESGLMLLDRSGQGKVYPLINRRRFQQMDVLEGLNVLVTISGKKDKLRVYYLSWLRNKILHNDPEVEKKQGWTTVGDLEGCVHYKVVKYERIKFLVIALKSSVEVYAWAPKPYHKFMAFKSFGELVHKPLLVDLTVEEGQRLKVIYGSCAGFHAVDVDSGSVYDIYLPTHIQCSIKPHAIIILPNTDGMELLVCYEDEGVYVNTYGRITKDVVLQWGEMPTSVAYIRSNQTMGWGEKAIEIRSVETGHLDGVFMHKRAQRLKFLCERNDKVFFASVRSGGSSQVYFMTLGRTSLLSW
Chain of Calcium/calmodulin-dependent protein kinase type IV (Q16566 whole entry): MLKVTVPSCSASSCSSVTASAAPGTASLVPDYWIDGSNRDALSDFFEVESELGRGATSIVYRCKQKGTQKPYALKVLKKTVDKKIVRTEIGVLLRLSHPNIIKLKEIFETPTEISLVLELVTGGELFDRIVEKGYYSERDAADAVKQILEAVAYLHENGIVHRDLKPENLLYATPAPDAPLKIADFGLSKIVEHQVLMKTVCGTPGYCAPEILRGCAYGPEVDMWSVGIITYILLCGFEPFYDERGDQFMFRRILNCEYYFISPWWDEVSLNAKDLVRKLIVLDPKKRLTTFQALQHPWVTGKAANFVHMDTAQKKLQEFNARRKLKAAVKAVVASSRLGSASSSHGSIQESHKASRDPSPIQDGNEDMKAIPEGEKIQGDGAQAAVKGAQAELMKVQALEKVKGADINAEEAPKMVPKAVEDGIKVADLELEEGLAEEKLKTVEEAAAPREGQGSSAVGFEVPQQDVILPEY
Chain of Ribosomal protein S6 kinase beta-1 (P23443 whole entry): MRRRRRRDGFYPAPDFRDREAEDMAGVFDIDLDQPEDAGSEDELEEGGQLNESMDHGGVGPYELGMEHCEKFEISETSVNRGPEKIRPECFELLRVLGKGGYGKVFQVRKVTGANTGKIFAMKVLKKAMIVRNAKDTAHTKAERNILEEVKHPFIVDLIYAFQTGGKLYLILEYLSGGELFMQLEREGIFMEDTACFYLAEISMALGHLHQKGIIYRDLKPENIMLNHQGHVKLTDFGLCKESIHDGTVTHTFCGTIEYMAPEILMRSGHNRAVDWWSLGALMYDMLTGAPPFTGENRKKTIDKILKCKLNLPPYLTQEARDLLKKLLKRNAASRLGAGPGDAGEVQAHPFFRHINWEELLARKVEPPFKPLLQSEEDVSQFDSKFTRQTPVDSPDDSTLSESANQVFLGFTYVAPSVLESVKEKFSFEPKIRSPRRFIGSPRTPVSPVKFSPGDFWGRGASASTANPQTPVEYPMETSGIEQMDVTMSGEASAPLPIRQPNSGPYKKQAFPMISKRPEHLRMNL
Chain of Proto-oncogene tyrosine-protein kinase receptor Ret (P07949 29-1114 V804L limits assumed): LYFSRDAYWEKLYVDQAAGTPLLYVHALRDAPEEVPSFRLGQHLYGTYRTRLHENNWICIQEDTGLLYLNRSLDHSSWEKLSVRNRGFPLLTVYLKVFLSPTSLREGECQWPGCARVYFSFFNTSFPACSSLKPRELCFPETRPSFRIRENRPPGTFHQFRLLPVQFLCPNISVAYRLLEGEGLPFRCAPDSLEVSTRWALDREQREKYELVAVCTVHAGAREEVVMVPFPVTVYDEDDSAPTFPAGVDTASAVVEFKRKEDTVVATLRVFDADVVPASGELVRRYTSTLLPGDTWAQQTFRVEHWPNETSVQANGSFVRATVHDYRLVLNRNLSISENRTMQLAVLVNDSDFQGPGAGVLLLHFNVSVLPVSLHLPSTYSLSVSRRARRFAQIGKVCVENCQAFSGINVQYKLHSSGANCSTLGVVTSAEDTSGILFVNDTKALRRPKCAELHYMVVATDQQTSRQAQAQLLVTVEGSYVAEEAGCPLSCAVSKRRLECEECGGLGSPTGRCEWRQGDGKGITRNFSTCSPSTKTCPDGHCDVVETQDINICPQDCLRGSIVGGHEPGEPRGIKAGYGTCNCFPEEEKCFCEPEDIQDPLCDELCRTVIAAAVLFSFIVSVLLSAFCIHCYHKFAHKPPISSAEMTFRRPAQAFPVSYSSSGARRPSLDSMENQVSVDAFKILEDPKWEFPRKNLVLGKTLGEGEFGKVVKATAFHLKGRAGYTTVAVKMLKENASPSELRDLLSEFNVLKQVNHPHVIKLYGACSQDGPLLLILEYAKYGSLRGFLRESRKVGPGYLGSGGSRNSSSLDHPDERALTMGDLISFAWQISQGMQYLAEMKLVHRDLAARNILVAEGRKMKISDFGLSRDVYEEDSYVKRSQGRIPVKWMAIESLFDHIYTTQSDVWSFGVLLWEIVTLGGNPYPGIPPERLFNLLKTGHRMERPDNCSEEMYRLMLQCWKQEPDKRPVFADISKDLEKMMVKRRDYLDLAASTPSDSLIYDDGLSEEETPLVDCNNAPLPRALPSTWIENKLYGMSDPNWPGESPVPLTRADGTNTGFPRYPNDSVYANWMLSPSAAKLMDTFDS
Chain of Platelet-derived growth factor receptor beta (P09619 whole entry, canonical isoform): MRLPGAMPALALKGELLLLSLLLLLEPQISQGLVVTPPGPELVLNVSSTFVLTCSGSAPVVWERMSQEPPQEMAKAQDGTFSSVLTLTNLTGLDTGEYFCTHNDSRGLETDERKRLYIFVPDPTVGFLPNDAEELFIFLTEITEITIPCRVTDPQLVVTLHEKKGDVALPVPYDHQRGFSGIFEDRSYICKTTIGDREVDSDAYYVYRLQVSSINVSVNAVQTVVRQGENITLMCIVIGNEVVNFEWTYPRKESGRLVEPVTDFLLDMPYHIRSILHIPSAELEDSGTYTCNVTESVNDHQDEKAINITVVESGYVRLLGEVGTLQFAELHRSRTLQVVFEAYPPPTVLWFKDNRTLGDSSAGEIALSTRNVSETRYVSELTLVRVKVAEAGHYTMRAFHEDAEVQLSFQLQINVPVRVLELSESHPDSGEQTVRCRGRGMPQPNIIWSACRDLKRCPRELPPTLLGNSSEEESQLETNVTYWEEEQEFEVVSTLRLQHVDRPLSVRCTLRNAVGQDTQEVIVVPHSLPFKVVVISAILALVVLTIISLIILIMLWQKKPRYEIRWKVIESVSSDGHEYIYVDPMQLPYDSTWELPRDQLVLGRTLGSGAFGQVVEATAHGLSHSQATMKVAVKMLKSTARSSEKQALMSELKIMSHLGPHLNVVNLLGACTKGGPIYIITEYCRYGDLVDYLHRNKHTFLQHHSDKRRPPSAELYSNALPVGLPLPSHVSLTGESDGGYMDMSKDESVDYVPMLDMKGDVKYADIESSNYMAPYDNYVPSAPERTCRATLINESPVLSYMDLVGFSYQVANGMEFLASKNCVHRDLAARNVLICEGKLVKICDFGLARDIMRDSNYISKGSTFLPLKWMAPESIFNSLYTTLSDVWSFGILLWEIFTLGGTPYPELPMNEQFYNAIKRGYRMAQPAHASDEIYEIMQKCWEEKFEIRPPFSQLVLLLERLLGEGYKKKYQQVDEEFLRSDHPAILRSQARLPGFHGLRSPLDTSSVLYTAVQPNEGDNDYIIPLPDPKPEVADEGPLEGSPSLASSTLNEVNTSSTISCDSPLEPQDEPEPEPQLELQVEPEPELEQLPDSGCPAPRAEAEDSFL

Work on `FC(F)(F)c1ccc(CNc2ccc(Cc3c[nH]c4ncc(Cl)cc34)cn2)cn1` [PEXIDARTINIB] yielded a concentration at 2555 h [1] of 158 µM, a concentration at 2555 h [2] of 5.6 µM and an Activity (Mus musculus) of 34.
With `COc1ncc(F)cc1CNc1ccc(Cc2c[nH]c3ncc(C)cc23)c(F)n1` [PLX-5622] the Activity [3] was 91.857%, the Flu intensity [4] was 0.747 a.u and the IC50 [5] was > 1000 nM. The IC50 [6] was > 1000 nM, the IC50 [7] was > 1000 nM and the IC50 [8] was > 1000 nM. The AUC at 4320 h [9] was 57300 ng·h/mL, the Activity [10] was 2.8 RPKM and the half-life [11] was 15 h. The concentration [12] was 3.47 µM, the IC50 [13] was > 1000 nM and the IC50 [14] was > 1000 nM. For the same compound, the IC50 [15] was > 1000 nM, the IC50 [16] was > 1000 nM and the Activity [17] was 0.04 RPKM. The Activity [18] was 0.096 RPKM, the IC50 [19] was > 1000 nM and the IC50 [20] was > 1000 nM.
